Assay results reported in paper PMC9468552 (Clinical and Translational Science, 2022).
Read-outs that look alike come from different tables or passages of the source.

Legend:
[1] = molecular target: T1, CYP3A4 (Homo sapiens, UniProt P08684); assay: Study 008: effect of EDP‐305 on combined oral contraceptive; format: in vivo
[2] = molecular target: T1, CYP3A4; assay: Study 004: DDI of EDP‐305; format: in vivo
[3] = molecular target: T2, CYP1A2 (Homo sapiens, UniProt P05177); assay: Study 004: DDI of EDP‐305; format: in vivo; settings: increase in caffeine AUC less than twofold
T2 sequence (P05177 1-516): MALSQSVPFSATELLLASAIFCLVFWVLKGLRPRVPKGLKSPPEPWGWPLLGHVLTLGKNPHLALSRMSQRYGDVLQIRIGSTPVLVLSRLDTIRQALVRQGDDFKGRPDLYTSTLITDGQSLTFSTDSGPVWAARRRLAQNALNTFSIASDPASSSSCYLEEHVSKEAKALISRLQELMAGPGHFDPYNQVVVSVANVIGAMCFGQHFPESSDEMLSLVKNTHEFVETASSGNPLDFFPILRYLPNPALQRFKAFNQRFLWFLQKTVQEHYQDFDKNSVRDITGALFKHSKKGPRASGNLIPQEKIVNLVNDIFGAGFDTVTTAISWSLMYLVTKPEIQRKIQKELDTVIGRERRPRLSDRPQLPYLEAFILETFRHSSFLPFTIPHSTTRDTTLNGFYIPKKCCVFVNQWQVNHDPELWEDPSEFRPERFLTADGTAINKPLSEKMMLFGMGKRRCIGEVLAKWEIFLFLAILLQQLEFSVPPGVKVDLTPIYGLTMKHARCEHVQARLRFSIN

[4] = molecular target: T1, CYP3A4; format: in vivo
[5] = molecular target: T1, CYP3A4; format: in vivo; remark: listed apart in the source
Summary of the method: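 Healthy subjects in a separate part took oral rifampin 600 mg once daily on days 5–16. EDP‐305 10 mg suspension was given on days 1 and 14 after a 10 h fast that continued ≥4 h postdose. Plasma was drawn predose and 0.5–12 h postdose, plus 24, 48 and 72 h before the morning rifampin dose. Analysis used LC–MS/MS and noncompartmental PK. A mixed model on ln values (subject random) gave the geometric LS mean ratio with 90% CI, with EDP‐305 alone as reference.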

[6] = molecular target: T1, CYP3A4; format: in vivo; remark: listed apart in the source
[7] = molecular target: P‐gp (Homo sapiens, UniProt P08183); format: in vivo
[8] = Study 004: trough levels of EDP‐305 and metabolites with and without probes; format: in vivo, human
Summary of the method: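 Healthy volunteers received single oral midazolam 2 mg and caffeine 200 mg on days 1 and 12, and rosuvastatin 20 mg on days 2 and 13. EDP‐305 was given as a 10 mg/30 ml oral suspension each morning on days 5–15 after an overnight fast. Predose troughs were drawn on days 5, 8 and 10–17. Parent and metabolites were measured by LC–MS/MS (range 0.0300–30.0 ng/ml).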

[9] = Safety/tolerability in the four DDI studies; format: in vivo, human; settings: all four studies
[10] = cited from earlier work
[11] = radiolabeled mass balance study; ref data on file; Enanta Pharmaceuticals; cited from earlier work
[12] = same dose/formulation; ref data on file; cited from earlier work
[13] = relative bioavailability assessment; ref data on file; cited from earlier work
[14] = system: cytochrome (CYP) 1A2, 2B6, 2C8, 2C9, 2C19, 2D6, and 3A4 isoenzymes; settings: standard hepatic microsome studies; preclinical studies; cited from earlier work
[15] = system: CYP1A2, 2B6, and 3A4; settings: preclinical studies; cited from earlier work
[16] = system: messenger RNA (mRNA) for CYP1A2 and CYP3A4; settings: incubation in liver microsomes (hepatocytes) in the presence of EDP‐305; preclinical studies; cited from earlier work
[17] = system: OATP1B1 and OATP1B3; settings: in vitro; ref data on file; cited from earlier work
[18] = system: BSEP, MRP2, P‐gp, and BCRP transporters; settings: in vitro; ref data on file; cited from earlier work
[19] = system: BCRP; settings: in vitro; ref data on file; cited from earlier work
[20] = system: P‐gp; settings: in vitro; ref data on file; cited from earlier work
[21] = 12‐week phase II study, 132 non‐cirrhotic patients; cited from earlier work
[22] = system: OATP1B1/B3 and BCRP; assay: Study 004: DDI of EDP‐305; format: in vivo, human
[23] = EDP‐305 2.5 mg tablet co‐administered with OC
[24] = EDP‐305 10 mg + itraconazole 200 mg q.d. (test)
[25] = EDP‐305 10 mg alone (reference)
[26] = EDP‐305 + itraconazole vs EDP‐305 alone
[27] = EDP‐305 10 mg + rifampin 600 mg q.d. (test)
[28] = EDP‐305 + rifampin vs EDP‐305 alone
[29] = EDP‐305 5 mg tablet + fluconazole 400 mg QD (test)
[30] = EDP‐305 5 mg tablet alone (reference)
[31] = EDP‐305 5 mg tablet + quinidine 300 mg BID (test)
[32] = EDP‐305 + quinidine vs EDP‐305 alone

Chain of P‐gp (Homo sapiens, UniProt P08183) (P08183 whole entry): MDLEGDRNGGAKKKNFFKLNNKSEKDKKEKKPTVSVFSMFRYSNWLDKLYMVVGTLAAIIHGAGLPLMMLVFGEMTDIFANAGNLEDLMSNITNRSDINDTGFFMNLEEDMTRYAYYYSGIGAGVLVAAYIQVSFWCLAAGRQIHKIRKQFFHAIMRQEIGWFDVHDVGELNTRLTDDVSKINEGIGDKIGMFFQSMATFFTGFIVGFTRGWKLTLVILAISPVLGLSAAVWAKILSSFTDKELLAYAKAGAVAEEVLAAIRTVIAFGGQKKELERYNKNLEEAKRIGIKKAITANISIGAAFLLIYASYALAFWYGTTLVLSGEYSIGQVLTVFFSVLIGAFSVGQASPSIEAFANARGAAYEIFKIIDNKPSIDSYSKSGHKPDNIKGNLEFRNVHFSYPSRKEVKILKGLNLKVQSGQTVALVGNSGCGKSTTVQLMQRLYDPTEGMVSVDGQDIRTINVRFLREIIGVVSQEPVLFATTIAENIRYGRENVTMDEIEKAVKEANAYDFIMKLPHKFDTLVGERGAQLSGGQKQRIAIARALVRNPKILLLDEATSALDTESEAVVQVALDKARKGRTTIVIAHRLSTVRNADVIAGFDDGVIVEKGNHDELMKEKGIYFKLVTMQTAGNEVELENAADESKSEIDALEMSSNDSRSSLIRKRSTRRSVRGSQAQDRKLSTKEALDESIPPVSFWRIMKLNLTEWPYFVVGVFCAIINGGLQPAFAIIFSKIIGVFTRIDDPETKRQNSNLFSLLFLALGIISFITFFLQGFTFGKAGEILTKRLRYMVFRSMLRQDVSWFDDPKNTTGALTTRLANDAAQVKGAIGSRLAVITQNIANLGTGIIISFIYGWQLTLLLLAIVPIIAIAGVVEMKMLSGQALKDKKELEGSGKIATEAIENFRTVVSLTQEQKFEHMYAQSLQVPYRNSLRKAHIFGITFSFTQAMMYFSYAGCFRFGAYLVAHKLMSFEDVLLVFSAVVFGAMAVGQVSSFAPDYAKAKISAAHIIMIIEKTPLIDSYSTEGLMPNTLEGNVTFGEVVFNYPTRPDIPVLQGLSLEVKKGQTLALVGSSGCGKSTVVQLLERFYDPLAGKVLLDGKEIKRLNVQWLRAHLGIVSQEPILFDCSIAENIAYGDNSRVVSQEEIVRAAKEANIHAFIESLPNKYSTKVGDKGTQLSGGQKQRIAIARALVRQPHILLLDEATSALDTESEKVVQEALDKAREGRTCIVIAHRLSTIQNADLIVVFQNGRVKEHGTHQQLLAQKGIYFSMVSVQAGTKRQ
T1 sequence (P08684 whole entry): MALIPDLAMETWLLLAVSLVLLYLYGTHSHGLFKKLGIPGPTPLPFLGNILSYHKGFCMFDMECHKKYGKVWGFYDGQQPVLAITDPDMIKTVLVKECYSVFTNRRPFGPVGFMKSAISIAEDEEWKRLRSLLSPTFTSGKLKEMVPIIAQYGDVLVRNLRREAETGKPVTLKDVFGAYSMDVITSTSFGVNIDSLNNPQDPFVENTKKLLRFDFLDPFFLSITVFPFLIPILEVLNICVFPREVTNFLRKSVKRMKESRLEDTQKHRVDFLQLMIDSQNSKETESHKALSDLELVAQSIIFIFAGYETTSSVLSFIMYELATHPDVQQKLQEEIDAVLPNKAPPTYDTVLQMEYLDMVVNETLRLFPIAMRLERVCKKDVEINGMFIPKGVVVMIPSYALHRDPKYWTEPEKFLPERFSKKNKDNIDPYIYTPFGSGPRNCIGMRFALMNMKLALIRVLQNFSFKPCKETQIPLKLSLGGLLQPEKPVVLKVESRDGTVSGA

SMILES: C#C[C@]1(O)CC[C@H]2[C@@H]3CCC4=CC(=NO)CC[C@@H]4[C@H]3CC[C@@]21CC (mixture of isomers) [norelgestromin]
- AUC0,t, Geo LSMean ratio (90% CI) ([1]; OC + EDP‐305 vs OC alone): 0.99 (0.92, 1.05)
- Cmax, Geo LSMean ratio (90% CI) ([1]; OC + EDP‐305 vs OC alone): 0.94 (0.86, 1.02)
- AUC(0-t) ([1]; human, plasma, oral, AUC0,t, Geo LSMean, OC alone (reference), day 21): 25.9 ng·h/mL
- Cmax ([1]; human, plasma, oral, Geo LSMean, OC + EDP‐305 2.5 mg tablet (test), day 21): 2.47 ng/mL
- Cmax ([1]; human, plasma, oral, Geo LSMean, OC alone (reference), day 21): 2.64 ng/mL
- Peak and systemic exposures (Cmax and AUC0‐τ), OC + EDP‐305 vs OC alone ([1]; in words): similar

SMILES: OCc1ncc2n1-c1ccc(Cl)cc1C(c1ccccc1F)=NC2 [1′‐hydroxymidazolam]
- GM AUCR0‐inf, metabolite‐to‐parent ratio ([2]; midazolam administered alone): 39.1%
- GM AUCR0‐inf, metabolite‐to‐parent ratio ([2]; midazolam administered with EDP‐305): 20.6%

SMILES: CC[C@H]1[C@@H](O)[C@@H]2[C@H](CC[C@]3(C)[C@@H]([C@H](C)CCNC(=O)NS(=O)(=O)c4ccc(C(C)(C)C)cc4)CC[C@@H]23)[C@@]2(C)CC[C@@H](O)C[C@@H]12 [EDP‐305]
- classification as CYP3A4 inhibitor from increase in midazolam AUC ([2]; increase in midazolam AUC less than twofold): weak inhibitor of CYP3A4
- classification as CYP1A2 inhibitor from increase in caffeine AUC [3]: weak inhibitor of CYP1A2
- geometric mean t1/2 [1, 23]: 9.6 h
- median Tmax [1, 23]: 4.0 h
- effect on serum progesterone levels ([1]; co‐administration of combined OC and EDP‑305): no effect
- AUC0,inf, Geo LSMean [4, 24]: 1891.47 ng·h/mL
- Cmax, Geo LSMean [4, 24]: 50.48 ng/mL
- AUC0,inf, Geo LSMean [4, 25]: 360.31 ng·h/mL
- Cmax, Geo LSMean [4, 25]: 31.25 ng/mL
- delayed Tmax [4, 26]: 2 fold
- longer t1/2 (increase) [4, 26]: 2.79 fold
- AUC0,inf, Geo LSMean [5, 27]: 137.92 ng·h/mL
- Cmax, Geo LSMean [5, 27]: 27.02 ng/mL
- AUC0,inf, Geo LSMean [5, 25]: 393.59 ng·h/mL
- Cmax, Geo LSMean [5, 25]: 29.62 ng/mL
- AUC0,inf, Geo LSMean ratio (90% CI) [5, 28]: 0.35 (0.30, 0.41)
- effect on EDP‐305 peak exposure [5, 28]: no apparent effect
- effect on Tmax [5, 28]: no apparent effect
- higher CL/F [5, 28]: 2.77 fold
- higher Vd/F [5, 28]: 1.79 fold
- shorter t1/2 [5, 28]: 0.35 fold
- total systemic exposure decreased [5, 28]: ~ 65%
- AUC0,inf, Geo LSMean [6, 29]: 1537.60 ng·h/mL
- Cmax, Geo LSMean [6, 29]: 57.71 ng/mL
- AUC0,inf, Geo LSMean [6, 30]: 408.40 ng·h/mL
- Cmax, Geo LSMean [6, 30]: 32.73 ng/mL
- CL/F and Vd/F, change ([6]; EDP‐305 + fluconazole compared to EDP‐305 alone): decreased
- t1/2 increased ([6]; EDP‐305 + fluconazole relative to EDP‐305 alone): increased
- AUC0,inf, Geo LSMean [7, 31]: 367.17 ng·h/mL
- Cmax, Geo LSMean [7, 31]: 31.78 ng/mL
- AUC0,inf, Geo LSMean [7, 30]: 353.24 ng·h/mL
- Cmax, Geo LSMean [7, 30]: 31.64 ng/mL
- AUC0,inf, Geo LSMean ratio (90% CI) [7, 32]: 1.04 (0.95, 1.14)
- Cmax, Geo LSMean ratio (90% CI) [7, 32]: 1.00 (0.92, 1.10)
- effect on EDP‐305 peak or systemic exposure [7, 32]: no apparent effect
- effect on Tmax, Vd/F, CL/F, and t1/2 [7, 32]: minimal effect
- steady‐state concentrations achieved ([8]; EDP‐305 10 mg daily from day 5, majority of subjects): ≤ 12 days
- effect of co‐administered enzyme or transporter probes on PK ([8]; single doses of midazolam, caffeine, rosuvastatin): no apparent effect
- tolerability [9]: well‐tolerated
- tolerability ([10]; single doses up to 80 mg, multiple daily doses up to 20 mg for 14 days): well‐tolerated
- steady‐state pharmacokinetics reached ([10]; visual inspection of trough concentrations, across all doses): ≤ 9 days
- EDP‐305 in urine [11]: not detected
- mean recovery of total radioactivity in feces [11]: 78.7%
- mean recovery of total radioactivity in urine [11]: 1.42%
- exposures in patients with NASH versus healthy subjects [12]: approximately twofold higher
- exposures of tablet compared to suspension [13]: approximately twofold higher
- potential to inhibit CYP 1A2, 2B6, 2C8, 2C9, 2C19, 2D6, and 3A4 [14]: low potential to inhibit
- potential to induce CYP1A2, 2B6, and 3A4 [15]: low potential
- effect on mRNA for CYP1A2 and CYP3A4 [16]: concentration‐dependent downregulation
- inhibition of OATP1B1 and OATP1B3 [17]: the potential for EDP‐305 to inhibit
- inhibition of BSEP, MRP2, P‐gp, and BCRP [18]: low potential to inhibit
- BCRP substrate [19]: unlikely to be a BCRP substrate
- P‐gp substrate [20]: has potential to be a P‐gp substrate
- efficacy in patients with fibrotic NASH [21]: reduced hepatic enzyme levels and liver fat

SMILES: CC(C)c1nc(NS(C)(=O)=O)nc(-c2ccc(F)cc2)c1/C=C/[C@@H](O)C[C@@H](O)CC(=O)O [N‐desmethyl‐rosuvastatin]
- GM AUCR0‐inf, metabolite‐to‐parent ratio ([22]; rosuvastatin administered alone): 16.6%
- GM AUCR0‐inf, metabolite‐to‐parent ratio ([22]; rosuvastatin administered with EDP‐305): 11.2%
